Results published in ChEMBL document CHEMBL1135707, “Identification of potent and selective mechanism-based inhibitors of the cysteine protease cruzain using solid-phase parallel synthesis” (J Med Chem, 2002).
In brackets after ≈: the same amount, converted by molar mass.

Assays:
[1] = molecular target: Procathepsin L (Homo sapiens, UniProt P07711); test: Inhibitory activity against human Cathepsin L
How it was run: (§1)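 Buffer was 0.25 M sodium acetate pH 5.5 with 2 mM EDTA, 0.015% Brij-35 and 1 mM DTT. 5 min enzyme–inhibitor preincubation, ex 355/em 450 nm, duplicate wells. Ki obtained from Williams–Morrison fit.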

[2] = molecular target: Cathepsin B (Homo sapiens, UniProt P07858); test: Inhibitory activity against human Cathepsin B; how it was run: as §1
[3] = molecular target: Cruzipain (Trypanosoma cruzi, UniProt P25779); test: Inhibitory activity against cruzain, the major cysteine protease found in Trypanosoma cruzi
How it was run: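 Enzyme and inhibitor (in DMSO) preincubated 5 min before substrate addition. Read at ex 355/em 450 nm at four time points in the linear region. Activity taken against no-inhibitor controls, run in duplicate. Ki obtained from Williams–Morrison tight-binding fit.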

[4] = Aqueous solubility using UV analysis; type: physicochemical
How it was run: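 Solubility measured by an outside lab after 2 h preincubation of inhibitor in pH 7.4 aqueous buffer at 37 °C. Quantitated by UV absorbance at 211 nm.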

Sequence of Cruzipain (P25779 whole entry): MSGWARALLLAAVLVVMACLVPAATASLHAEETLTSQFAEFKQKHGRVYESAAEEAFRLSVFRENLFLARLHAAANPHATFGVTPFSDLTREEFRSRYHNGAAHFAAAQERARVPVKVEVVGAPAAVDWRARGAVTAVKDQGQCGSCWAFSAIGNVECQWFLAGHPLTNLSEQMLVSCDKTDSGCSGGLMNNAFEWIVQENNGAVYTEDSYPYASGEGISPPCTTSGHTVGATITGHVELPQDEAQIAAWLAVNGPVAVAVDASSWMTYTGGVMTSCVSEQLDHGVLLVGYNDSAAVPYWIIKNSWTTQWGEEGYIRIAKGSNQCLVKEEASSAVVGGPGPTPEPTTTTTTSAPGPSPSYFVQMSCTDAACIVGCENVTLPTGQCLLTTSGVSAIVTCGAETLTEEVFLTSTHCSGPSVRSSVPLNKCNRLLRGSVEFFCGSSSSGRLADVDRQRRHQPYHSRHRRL
Sequence of Procathepsin L (P07711 whole entry): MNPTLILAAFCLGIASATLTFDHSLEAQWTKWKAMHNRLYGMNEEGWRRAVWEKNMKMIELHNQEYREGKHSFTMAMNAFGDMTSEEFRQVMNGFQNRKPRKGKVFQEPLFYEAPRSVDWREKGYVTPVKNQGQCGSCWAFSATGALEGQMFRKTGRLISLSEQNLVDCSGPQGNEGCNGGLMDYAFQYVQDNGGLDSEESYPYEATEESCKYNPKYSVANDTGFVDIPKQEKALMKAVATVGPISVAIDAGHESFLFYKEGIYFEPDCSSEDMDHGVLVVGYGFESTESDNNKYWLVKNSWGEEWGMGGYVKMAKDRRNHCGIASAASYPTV

## CC(C)C[C@H](NC(=O)OCc1cccnc1)C(=O)N[C@@H](CCc1ccccc1)C(=O)CSCCCc1ccccc1
[1]
  Ki: 144 nM
[2]
  Ki: 1700 nM
[3]
  Ki: 1.1 nM

## O=C(N[C@@H](Cc1ccccc1)C(=O)N[C@@H](Cc1ccccc1)C(=O)CSCCCc1ccccc1)OCc1ccccc1
[1]
  Ki: 2.8 nM
[2]
  Ki: 45.4 nM
[3]
  Ki: 2 nM

## CCOC(=O)CCSCC(=O)[C@H](Cc1ccccc1)NC(=O)[C@H](Cc1ccccc1)NC(=O)OCc1ccccn1
[3]
  Ki: 30.4 nM

## O=C(CSCCCc1ccccc1)[C@H](Cc1ccccc1)NC(=O)[C@H](Cc1ccccc1)NC(=O)N1CCOCC1
[3]
  Ki: 216 nM

## CC(C)(C)SCC(=O)[C@H](Cc1ccccc1)NC(=O)[C@H](Cc1ccccc1)NC(=O)OCc1cccnc1
[4]
  solubility: 288 µM (≈ 154 µg/mL)
[3]
  Ki: 4.6 nM

## CCOC(=O)C(C)SCC(=O)[C@H](Cc1ccccc1)NC(=O)[C@H](Cc1ccccc1)NC(=O)OCc1ccccc1 (some centres undefined)
[3]
  Ki: 37 nM

## COc1ccc(CSCC(=O)[C@H](Cc2ccccc2)NC(=O)[C@H](Cc2ccccc2)NC(=O)OCc2ccccc2)cc1
[3]
  Ki: 32.4 nM

## CC(C)SCC(=O)[C@H](Cc1ccccc1)NC(=O)[C@H](Cc1ccccc1)NC(=O)OCc1ccccc1
[3]
  Ki: 4.6 nM

## CC(C)CCSCC(=O)[C@H](Cc1ccccc1)NC(=O)[C@H](Cc1ccccc1)NC(=O)OCc1ccccc1
[3]
  Ki: 30.1 nM

## O=C(N[C@@H](Cc1ccccc1)C(=O)N[C@@H](Cc1ccccc1)C(=O)CSCCCc1ccccc1)OCc1cccnc1
[3]
  Ki: 5.5 nM

## CC(C)(C)CC(C)(C)SCC(=O)[C@H](Cc1ccccc1)NC(=O)[C@H](Cc1ccccc1)NC(=O)OCc1ccccc1
[3]
  Ki: 10.4 nM

## CC(C)C[C@H](NC(=O)OCc1ccncc1)C(=O)N[C@@H](Cc1ccccc1)C(=O)CSC(C)(C)C
[1]
  Ki: 28.8 nM
[2]
  Ki: 4800 nM
[3]
  Ki: 14.1 nM

## CCC(C)SCC(=O)[C@H](Cc1ccccc1)NC(=O)[C@H](Cc1ccccc1)NC(=O)OCc1ccccc1 (some centres undefined)
[3]
  Ki: 5.8 nM

## CCOC(=O)CSCC(=O)[C@H](Cc1ccccc1)NC(=O)[C@H](Cc1ccccc1)NC(=O)OCc1ccccc1
[3]
  Ki: 31.2 nM

## CC(C)C[C@H](NC(=O)OCc1cccnc1)C(=O)N[C@@H](CCc1ccccc1)C(=O)CSC(C)(C)C
[1]
  Ki: 44 nM
[2]
  Ki: 1300 nM
[3]
  Ki: 2 nM

## CC(C)C[C@H](NC(=O)N1CCOCC1)C(=O)N[C@@H](Cc1ccccc1)C(=O)CSCCCc1ccccc1
[3]
  Ki: 131 nM

## CCOC(=O)CCSCC(=O)[C@H](Cc1ccccc1)NC(=O)[C@H](CC(C)C)NC(=O)OCc1ccccc1
[3]
  Ki: 8 nM

## CCOC(=O)CCSCC(=O)[C@H](Cc1ccccc1)NC(=O)[C@H](Cc1ccccc1)NC(=O)N1CCOCC1
[3]
  Ki: 59.1 nM

## CC(C)(C)SCC(=O)[C@H](Cc1ccccc1)NC(=O)[C@H](Cc1ccccc1)NC(=O)N1CCOCC1
[3]
  Ki: 54.6 nM

## CC(C)C[C@H](NC(=O)OCc1ccccc1)C(=O)N[C@@H](Cc1ccccc1)C(=O)CSC(C)C
[3]
  Ki: 7.8 nM

## CC(C)C[C@H](NC(=O)OCc1ccccc1)C(=O)N[C@@H](Cc1ccccc1)C(=O)CSCCCc1ccccc1
[1]
  Ki: 4.7 nM
[2]
  Ki: 136 nM
[3]
  Ki: 1 nM

## O=C(N[C@@H](Cc1ccccc1)C(=O)N[C@@H](Cc1ccccc1)C(=O)CSCc1ccc(Cl)cc1)OCc1ccccc1
[3]
  Ki: 82.7 nM

## O=C(N[C@@H](Cc1ccccc1)C(=O)N[C@@H](CCc1ccccc1)C(=O)CSCCCc1ccccc1)OCc1cccnc1 (stereo in doubt; 16e)
[1]
  Ki: 28.8 nM
[2]
  Ki: 700 nM
[3]
  Ki: 0.9 nM

## CNC(=O)CSCC(=O)[C@H](Cc1ccccc1)NC(=O)[C@H](Cc1ccccc1)NC(=O)OCc1ccccc1
[3]
  Ki: 15 nM

## CCOC(=O)CCSCC(=O)[C@H](Cc1ccccc1)NC(=O)[C@H](CC(C)C)NC(=O)N1CCOCC1
[3]
  Ki: 69.6 nM

## CCOC(=O)CCSCC(=O)[C@H](Cc1ccccc1)NC(=O)[C@H](Cc1ccccc1)NC(=O)OCc1cccnc1
[3]
  Ki: 22.7 nM

## CC(C)C[C@H](NC(=O)OCc1ccccc1)C(=O)N[C@@H](Cc1ccccc1)C(=O)CSC(C)(C)C
[1]
  Ki: 7.9 nM
[2]
  Ki: 112 nM
[3]
  Ki: 1.3 nM

## CC(=O)NCCSCC(=O)[C@H](Cc1ccccc1)NC(=O)[C@H](Cc1ccccc1)NC(=O)OCc1ccccc1
[3]
  Ki: 34.3 nM

## CC(C)(C)SCC(=O)[C@H](Cc1ccccc1)NC(=O)[C@H](Cc1ccccc1)NC(=O)OCc1ccccc1
[4]
  solubility: 70 µM (≈ 37.3 µg/mL)
[1]
  Ki: 1.7 nM
[2]
  Ki: 45 nM
[3]
  Ki: 2.5 nM

## CC(C)C[C@H](NC(=O)OCc1cccnc1)C(=O)N[C@@H](Cc1ccccc1)C(=O)CSC(C)(C)C
[4]
  solubility: 378 µM (≈ 189 µg/mL)
[3]
  Ki: 4.8 nM

## CC(C)(C)c1ccc(CSCC(=O)[C@H](Cc2ccccc2)NC(=O)[C@H](Cc2ccccc2)NC(=O)OCc2ccccc2)cc1
[3]
  Ki: 22 nM

## O=C(N[C@@H](Cc1ccccc1)C(=O)N[C@@H](CCc1ccccc1)C(=O)CSCCCc1ccccc1)OCc1cccnc1 (stereo in doubt; 16d)
[3]
  Ki: 5.4 nM

## O=C(N[C@@H](Cc1ccccc1)C(=O)N[C@@H](Cc1ccccc1)C(=O)CSC1CCCCC1)OCc1ccccc1
[3]
  Ki: 7.5 nM

## O=C(N[C@@H](Cc1ccccc1)C(=O)N[C@@H](Cc1ccccc1)C(=O)CSC1CCCC1)OCc1ccccc1
[3]
  Ki: 34.3 nM

## CC(C)C[C@H](NC(=O)OCc1ccccn1)C(=O)N[C@@H](Cc1ccccc1)C(=O)CSC(C)(C)C
[3]
  Ki: 13.8 nM

## CCOC(=O)CCSCC(=O)[C@H](Cc1ccccc1)NC(=O)[C@H](Cc1ccccc1)NC(=O)OCc1ccccc1
[1]
  Ki: 1.5 nM
[2]
  Ki: 42.7 nM
[3]
  Ki: 2.9 nM

## CC(C)C[C@H](NC(=O)N1CCOCC1)C(=O)N[C@@H](Cc1ccccc1)C(=O)CSC(C)(C)C
[3]
  Ki: 59.7 nM

## O=C(N[C@@H](Cc1ccccc1)C(=O)N[C@@H](Cc1ccccc1)C(=O)CSCc1ccccc1)OCc1ccccc1
[3]
  Ki: 44 nM

## CC(C)(C)SCC(=O)[C@H](CCc1ccccc1)NC(=O)[C@H](Cc1ccccc1)NC(=O)OCc1cccnc1
[1]
  Ki: 9.6 nM
[2]
  Ki: 600 nM
[3]
  Ki: 1.4 nM

## O=C(N[C@@H](Cc1ccccc1)C(=O)N[C@@H](Cc1ccccc1)C(=O)CSCCc1ccccc1)OCc1ccccc1
[3]
  Ki: 4.2 nM

## CC(C)(C)CC(C)(CC(C)(C)C)SCC(=O)[C@H](Cc1ccccc1)NC(=O)[C@H](Cc1ccccc1)NC(=O)OCc1ccccc1
[3]
  Ki: 5 nM
